This is one part of a sample in which hits are shown more often than they occur.
ALR H2O2 inh: blocks human ALR sulfhydryl oxidase activity. P55789. purified ALR, DTT oxidation, H2O2 HRP-luminol luminescence. inhibition, % (concentration not given with the values). 290,000 compounds, 3.8% hits;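 active means mean replicate inhibition above about 79%, with every replicate also reaching it, limit read from the data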
Target sequence (P55789 whole entry, looked up): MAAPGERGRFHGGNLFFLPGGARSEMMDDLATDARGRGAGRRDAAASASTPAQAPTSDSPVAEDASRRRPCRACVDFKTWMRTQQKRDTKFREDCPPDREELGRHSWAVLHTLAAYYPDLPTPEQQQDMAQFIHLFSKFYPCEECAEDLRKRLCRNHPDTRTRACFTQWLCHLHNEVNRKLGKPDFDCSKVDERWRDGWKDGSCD
N-glyco inh: N-linked glycosylation inhibition; reporter increase, % at 12.5 µM; AID 588692; D54 ERlucT glycosylation luciferase reporter, 24 h; percent of 100 nM tunicamycin response; 360,000 compounds, 0.23% hits;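 active means mean luciferase reporter signal, scaled so untreated is 0 and the glycosylation-blocking control 100, at or above a set limit in every replicate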;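 further: luciferase carries N-glycosylation sites so blocking glycosylation raises the light; 0% = median of neutral control wells and 100% = median of 100 nM tunicamycin wells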
T cell HTS: T cell immune modulation candidate; response (vesicle binding), % at 7 µM; AID 2052; 330,000 compounds, 0.068% hits; 2C CD8+ T cell-vesicle binding, flow cytometry; active compounds read low;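 active means response, share of CD8 T cells binding vesicles, and their 90th percentile fluorescence all below set limits, cut at about 80% in these data, passing the limit was not always enough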;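 further: values below 100% mean blocked vesicle binding to the CD8+ T cells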
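Read-out – percent CD8+ FL2 mean versus row control · System – murine 2C transgenic CD8+ T lymphocytes · Times – 1.5 h cell–vesicle binding at 37 °C, then 20 min icy labelling · Control set – naked vesicles low, QL9 vesicles with vehicle high · Detection – cytometric PE anti-B7-1 and Alexa647 anti-CD8 signals after 1% paraformaldehyde fixation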
Numbers without * were called inactive; i = inactive; x = no result shown.

SMILES	ALR H2O2 inh	N-glyco inh	T cell HTS
COc1cc(/C=N\NC(=O)OC(C)(C)C)ccc1OC(=O)c1ccco1	20.4	1.3	224.0
COc1ccccc1C(=O)N(C)CC(=O)Nc1ccc(N2CCOCC2)cc1	48.7	1.2	453.6
O=C(c1cc(C2CC2)nn1-c1ccccc1)N1CCN(S(=O)(=O)c2c(F)cccc2F)CC1	-0.3	-3.3	132.4
CC(=O)Nc1cccc(N2CCCC2=O)c1	99.5*	2.4	143.1
Cc1cc(O)c(C=O)c2c1C(=O)Oc1c(CO)c(O)c3c(c1O2)C(O)OC3=O (stereo not given)	98.7*	0.2	336.9
Cc1ccc(CCNC(=O)CS(=O)Cc2nc(-c3cccs3)oc2C)cc1 (stereo not given)	x	0.7	136.5
NC(=O)c1c(NC(=O)CSc2nnc(-c3ccco3)n2-c2ccccc2)sc2c1CCC2	97.5*	x	910.6
COc1ccccc1N1CCN(C(=O)c2cc(=O)c3ccc(C)cc3o2)CC1	98.9*	0.1	94.1
COc1cc(C2C(C#N)=C(N)Oc3cc(C)oc(=O)c32)cc(OC)c1OC (stereo not given)	19.9	3.6	233.4
COC(=O)c1ccc(/C=N/Nc2nc3ccccc3[nH]2)cc1	51.0	-1.5	349.3
O=C(O)c1ccccc1C(=O)Nc1ccc(Oc2ccccc2)cc1	93.6*	0.5	428.1
COc1cc(C(=O)OCCCN2CCOCC2)ccc1O	98.7*	0.2	184.5
CCOc1ccccc1N1CCN(C(=O)NCc2ccc(C)cc2)CC1	-6.2	-1.5	359.2
CCCCn1c(SCC(=O)Nc2ccc3c(c2)OCCO3)nnc1C(CC)N(C)C (stereo not given)	-2.6	-0.5	426.6
CC1CCCCC1N(C)C1CCN(C(=O)CNC(=O)/C=C/c2cccc(Cl)c2)CC1 (stereo not given)	-5.8	-2.6	186.4
CCCS(=O)(=O)NC(=O)C1(C)CCN(C(=O)c2cccc(C)c2C)C1 (stereo not given)	x	0.4	x
CCN(CC)S(=O)(=O)c1ccc2c(c1)N(CC(=O)NCC1CCCO1)C(=O)CO2 (stereo not given)	-4.4	0.6	560.4
COCCNC(=S)Nc1ccc(N2CCCCC2)cc1	98.9*	2.9	470.2
CCOC(=O)c1c(/N=C/c2cccc([N+](=O)[O-])c2O)sc(C)c1C	85.7*	-1.4	355.8
Nc1ncc(Br)cc1S(=O)(=O)NCCC(=O)N1CCN(c2ccccn2)CC1	2.4	0.0	214.0
O=C(/C=C/c1ccccc1)c1ccc2c(c1)OCO2	97.3*	1.0	326.6
CCOc1ccc(C2NC(=O)C(C#N)=C(S)N2c2ccc(OC)cc2)cc1OC (stereo not given)	97.1*	-0.9	192.2
CN(C)CCCNc1ncnc2sc(-c3ccccc3)cc12	x	15.8	319.7
O=C(NC1CC(=O)c2sccc21)c1cccc(C(F)(F)F)c1 (stereo not given)	-9.6	5.1	276.9
CC(C(=O)Nc1ccc2[nH]c(=O)[nH]c2c1)N1CCN(Cc2ccc3c(c2)OCO3)CC1 (stereo not given)	-0.7	3.7	302.9
SMILES	ALR H2O2 inh	N-glyco inh	T cell HTS
c1coc(CNc2nc3ccccc3n2CCN2CCOCC2)c1	29.1	-0.7	316.8
O=C(O)CCC(=O)/C=C/c1ccccc1	2.4	-1.4	306.9
c1ccc(CN(CC2=NCCN2)c2ccccc2)cc1	2.8	-2.2	500.6
CN1CCN(C(=O)CCCN2C(=O)/C(=C/c3ccccc3)SC2=S)CC1	3.5	5.6	175.2
O=c1cc(CN2CCN(Cc3ccccc3)CC2)c2ccc(O)c(O)c2o1	99.5*	-4.0	205.5
CCCCN(C(=O)C1CC(=O)N(CCc2ccc(OC)c(OC)c2)C1)c1c(N)n(CC(C)C)c(=O)[nH]c1=O (stereo not given)	x	1.1	x
COc1cc(/C=C2\SC(=S)N(NC(=O)c3ccc(O)c(OC)c3)C2=O)ccc1O	x	2.4	334.3
S=c1[nH]nc(-c2cnccn2)n1-c1ccccc1	38.6	3.2	552.3
CCOc1ccc(CCNC(=O)CCS(=O)(=O)c2ccc(C)cc2)cc1OCC	x	1.1	0.0*
CC1CCC(C(O)(C(=O)c2ccccc2)c2ccccc2)C(=O)C1 (stereo not given)	x	-5.9	x
Cc1ccccc1OCC(=O)N/N=C/c1ccc([N+](=O)[O-])o1	-111.7	0.6	297.9
CCOC(=O)c1c(NC(=O)C2CCCCC2C(=O)O)sc2c1CCCCC2 (stereo not given)	24.7	0.8	539.0
O=C(NC(=S)NNC(=O)c1ccccc1O)c1cccc([N+](=O)[O-])c1	x	-0.5	235.7
Cc1cccc(S(=O)Cc2ccc(C(=O)NC3CCN(Cc4ccccc4)CC3)o2)c1 (stereo not given)	-15.0	-1.7	95.0
CCCCn1c(SCC(=O)Nc2cc(C(F)(F)F)cc(C(F)(F)F)c2)nnc1C(CC)N(C)C (stereo not given)	4.5	28.1*	385.2
COc1cc(/C=C(/C#N)C(=O)Nc2ccccc2)ccc1OCc1ccc(C(=O)O)cc1	-5.5	1.1	279.7
CC(c1ccc(F)cc1)n1c(-c2cccs2)n[nH]c1=S (stereo not given)	92.7*	-0.8	146.3
CSc1nc(O)c(Nc2cccc(Cl)c2)c(=O)[nH]1	88.7*	2.9	386.9
Cn1cnc([N+](=O)[O-])c1Sc1ccc(Br)cc1	98.4*	20.7	222.5

Bioassay records deposited in PubChem BioAssay by several laboratories.
